Activity calls are given as the source filed them. The rule behind the calls is not given here.
test system: Human alphaherpesvirus 2; assay: Antiherpetic activity against HSV2 at 0.5 mg/ml by MTT assay; type: functional
In short: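 Activity against HSV2 was assayed by a previously reported procedure. The initial concentration of test samples and of the acyclovir positive control was 0.5 mg/mL, and samples were tested at several concentration levels. Each level had four independent experiments. The end-point was an MTT assay read as optical density.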

| Compound | inhibition at 500 µg/mL [%] | inhibition |
| --- | --- | --- |
| CC(=O)OC[C@]12[C@H](OC(C)=O)[C@H](OC(C)=O)[C@@H]3[C@@H](OC(=O)c4ccccc4)[C@@]14O[C@@]3(C)COC(=O)c1cccnc1C(C)C(C)C(=O)O[C@@H]([C@H](OC(C)=O)[C@@H]2OC(C)=O)[C@]4(C)O (stereo not given in full) | 22.3 | – |
| CC(=O)OC[C@]12[C@H](OC(C)=O)[C@H](OC(C)=O)[C@@H]3[C@@H](OC(C)=O)[C@@]14O[C@@]3(C)COC(=O)c1cccnc1CCC(C)(O)C(=O)O[C@@H]([C@H](OC(=O)c1ccco1)[C@@H]2OC(C)=O)[C@]4(C)O (stereo not given in full) | – | inactive |
| CC(=O)OC[C@]12[C@H](OC(C)=O)[C@H](OC(C)=O)[C@@H]3[C@@H](OC(C)=O)[C@@]14O[C@@]3(C)COC(=O)c1cccnc1CCC(C)C(=O)O[C@@H]([C@H](OC(=O)c1ccccc1)[C@@H]2OC(C)=O)[C@]4(C)O (stereo not given in full) | – | inactive |
| CC(=O)OC[C@]12[C@H](OC(C)=O)[C@H](OC(C)=O)[C@@H]3[C@@H](OC(C)=O)[C@@]14O[C@@]3(C)COC(=O)c1cnccc1C(C)C(C)C(=O)O[C@@H]([C@H](OC(C)=O)[C@@H]2OC(C)=O)[C@]4(C)O (stereo not given in full) | – | inactive |
| CC(=O)OC[C@]12[C@H](OC(C)=O)[C@H](OC(=O)c3ccccc3)[C@@H]3[C@@H](O)[C@@]14O[C@@]3(C)COC(=O)c1cccnc1CC[C@H](C)C(=O)O[C@@H]([C@H](OC(C)=O)[C@@H]2OC(C)=O)[C@]4(C)O | – | inactive |
| CC(=O)OC[C@]12[C@H](OC(C)=O)C(=O)[C@@H]3[C@@H](OC(C)=O)[C@@]14O[C@@]3(C)COC(=O)c1cccnc1CCC(C)(OC(C)=O)C(=O)O[C@@H]([C@H](OC(=O)c1ccoc1)[C@@H]2OC(C)=O)[C@]4(C)O (stereo not given in full) | – | inactive |
| CC(=O)OC[C@]12[C@H](OC(C)=O)[C@H](OC(C)=O)[C@@H]3[C@@H](OC(C)=O)[C@@]14O[C@@]3(C)COC(=O)c1cccnc1CCC(C)(O)C(=O)O[C@@H]([C@H](O)[C@@H]2OC(C)=O)[C@]4(C)O (stereo not given in full) | – | inactive |
| CC(=O)OC[C@]12[C@H](OC(C)=O)[C@H](OC(C)=O)[C@@H]3[C@@H](OC(C)=O)[C@@]14O[C@@]3(C)COC(=O)c1cccnc1CCC(C)(OC(C)=O)C(=O)O[C@@H]([C@H](OC(=O)c1ccoc1)[C@@H]2OC(C)=O)[C@]4(C)O (stereo not given in full) | – | inactive |
| CC(=O)OC[C@]12[C@H](OC(C)=O)[C@H](OC(C)=O)[C@@H]3[C@@H](OC(C)=O)[C@@]14O[C@@]3(C)COC(=O)c1cccnc1CC[C@H](C)C(=O)O[C@@H]([C@H](OC(C)=O)[C@@H]2OC(C)=O)[C@]4(C)O | – | inactive |
| CC(=O)OC[C@]12[C@H](OC(C)=O)[C@H](OC(=O)c3cccnc3)[C@@H]3[C@@H](OC(C)=O)[C@@]14O[C@@]3(C)COC(=O)c1cnccc1C(C)C(C)C(=O)O[C@@H]([C@H](OC(C)=O)[C@@H]2OC(C)=O)[C@]4(C)O (stereo not given in full) | – | inactive |
| CC(=O)OC[C@]12[C@H](OC(C)=O)[C@H](OC(C)=O)[C@@H]3[C@@H](O)[C@@]14O[C@@]3(C)COC(=O)c1cccnc1C(C)C(C)C(=O)O[C@@H]([C@H](OC(C)=O)[C@@H]2OC(C)=O)[C@]4(C)O (stereo not given in full) | – | inactive |
| CC(=O)OC[C@]12[C@H](OC(C)=O)[C@H](OC(C)=O)[C@@H]3[C@@H](OC(C)=O)[C@@]14O[C@@]3(C)COC(=O)c1cccnc1C(C)C(C)C(=O)O[C@@H]([C@H](OC(C)=O)[C@@H]2OC(C)=O)[C@]4(C)O (stereo not given in full) | – | inactive |
| CC(=O)OC[C@]12[C@H](OC(C)=O)[C@H](OC(C)=O)[C@@H]3[C@@H](OC(C)=O)[C@@]14O[C@@]3(C)COC(=O)c1cccnc1CCC(C)C(=O)O[C@@H]([C@H](OC(=O)c1ccco1)[C@@H]2OC(C)=O)[C@]4(C)O (stereo not given in full) | – | inactive |
| CC(=O)OC[C@]12[C@H](OC(C)=O)[C@H](OC(C)=O)[C@@H]3[C@@H](OC(C)=O)[C@@]14O[C@@]3(C)COC(=O)c1cccnc1CCC(C)(OC(=O)c1ccoc1)C(=O)O[C@@H]([C@H](OC(=O)c1ccccc1)[C@@H]2OC(C)=O)[C@]4(C)O (stereo not given in full) | – | inactive |
| CC(=O)OC[C@]12[C@H](OC(C)=O)[C@H](OC(C)=O)[C@@H]3[C@@H](OC(C)=O)[C@@]14O[C@@]3(C)COC(=O)c1cccnc1CCC(C)(O)C(=O)O[C@@H]([C@H](OC(=O)c1ccccc1)[C@@H]2OC(C)=O)[C@]4(C)O (stereo not given in full) | – | inactive |
| CC(=O)OC[C@]12[C@H](OC(C)=O)[C@H](OC(C)=O)[C@@H]3[C@@H](OC(=O)c4ccccc4)[C@@]14O[C@@]3(C)COC(=O)c1cccnc1C(C)C(C)C(=O)O[C@@H]([C@H](OC(C)=O)[C@@H]2OC(=O)c1ccccc1)[C@]4(C)O (stereo not given in full) | – | inactive |
| CC1(C)O[C@]23[C@H](OC(=O)c4cccnc4)[C@H]1C[C@H](OC(=O)/C=C/c1ccccc1)[C@]2(C)[C@@H](OC(=O)c1ccccc1)CC[C@]3(C)O | – | inactive |
| Nc1nc2c(ncn2COCCO)c(=O)[nH]1 [ACYCLOVIR] | 66.3 | – |

test system: Human alphaherpesvirus 2; assay: Antiherpetic activity against HSV2 at 0.25 mg/ml by MTT assay; type: functional
In short: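 Anti-HSV2 test run by a previously reported method. Samples started at an initial concentration of 0.25 mg/mL and were assayed at several concentration levels. Four independent experiments were run at each level. Acyclovir was the positive control. The read-out was an MTT assay, with optical density measured on a multimode plate reader.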

| Compound | inhibition at 250 µg/mL [%] |
| --- | --- |
| CC1(C)O[C@]23[C@H](OC(=O)c4cccnc4)[C@H]1C[C@H](OC(=O)c1ccccc1)[C@]2(C)[C@@H](OC(=O)c1ccccc1)CC[C@]3(C)O [REGELIDINE] | 31.7 |
| Nc1nc2c(ncn2COCCO)c(=O)[nH]1 [ACYCLOVIR] | 60.6 |

Reference: ChEMBL document CHEMBL1949540, “Dihydroagarofuran derivatives from the dried roots of Tripterygium wilfordii” (2012)
